{"source": "ChEMBL document CHEMBL3407360", "about": "“Proteasome inhibitors with pyrazole scaffolds from structure-based virtual screening” (J Med Chem, 2015)", "key": {"[1]": {"system": "RPMI-8226", "experiment": "Inhibition of 20S proteasome trypsin-like in human RPMI8226 cell extracts using Boc-LRR-AMC as substrate preincubated at 1 to 10 uM for 30 mins before substrate addition by fluorescence assay", "assay_type": "cell-free", "summary_of_the_method": "(§1)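 Cytosolic extracts of RPMI 8226 cells served as the proteasome source in place of purified enzyme. Extracts were preincubated with compound, and hydrolysis of Suc-LLVY-AMC (CT-L), Z-LLE-AMC (C-L) or Boc-LRR-AMC (T-L) was read by AMC fluorescence at ex 360/em 460 nm.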"}, "[2]": {"system": "RPMI-8226", "experiment": "Inhibition of 20S proteasome caspase-like in human RPMI8226 cell extracts using Z-LLE-AMC as substrate preincubated at 1 to 10 uM for 30 mins before substrate addition by fluorescence assay", "assay_type": "cell-free", "summary_of_the_method": "as §1"}, "[3]": {"system": "NCI-H358", "experiment": "Cytotoxicity against human NCI-H358 cells after 72 hrs", "assay_type": "functional, cell-based", "conditions": "NCI-H358, 72 h", "summary_of_the_method": "(§2)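 Adherent lines, growing in log phase in DMEM or RPMI 1640 with 10% FBS, were plated at 7,000–10,000 cells/well. Compound was added 24 h later at the final concentration. Viability was measured after 72 h by CellTiter Glo luminescence or CellTiter 96 Aqueous One absorbance.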"}, "[4]": {"species_on_record": "Homo sapiens", "experiment": "Inhibition of human 20S proteasome beta2i trypsin-like activity using Boc-LRR-AMC as substrate preincubated for 30 mins before substrate addition measured over 90 mins by fluorescence assay", "summary_of_the_method": "(§3)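 Purified human 20S proteasome (CP or IP, 0.5 µg/mL) was preincubated with compound for 30 min at room temperature in 20 mM Tris-HCl, 0.5 mM EDTA, 0.035% SDS. Substrates were Ac-nLPnLD-AMC 100 µM for β1, Ac-PAL-AMC 100 µM for β1i, and Boc-LRR-AMC 200 µM for β2/β2i. AMC release was followed 90 min at room temperature, ex 360/em 460 nm.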"}, "[5]": {"biological_target": "T1, Proteasome component C5 (Homo sapiens) (UniProt P20618)", "T1 sequence (whole entry)": "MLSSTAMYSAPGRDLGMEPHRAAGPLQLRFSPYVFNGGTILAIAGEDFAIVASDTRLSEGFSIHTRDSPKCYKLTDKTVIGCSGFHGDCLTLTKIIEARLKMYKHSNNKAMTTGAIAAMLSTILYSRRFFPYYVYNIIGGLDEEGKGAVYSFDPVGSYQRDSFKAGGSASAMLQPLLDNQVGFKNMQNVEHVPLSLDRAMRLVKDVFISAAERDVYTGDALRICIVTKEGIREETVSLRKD", "experiment": "Inhibition of human 20S proteasome beta1 caspase-like activity using Ac-nLPnLD-AMC as substrate preincubated for 30 mins before substrate addition measured over 90 mins by fluorescence assay", "summary_of_the_method": "as §3"}, "[6]": {"system": "RPMI-8226", "experiment": "Inhibition of 20S proteasome chymotrypsin-like in human RPMI8226 cell extracts using Suc-LLVY-AMC as substrate preincubated at 1 to 10 uM for 30 mins before substrate addition by fluorescence assay", "assay_type": "cell-free", "summary_of_the_method": "as §1"}, "[7]": {"species_on_record": "Homo sapiens", "experiment": "Inhibition of human 20S proteasome beta5i chymotrypsin-like activity using Ac-ANW-AMC as substrate preincubated for 30 mins before substrate addition measured over 90 mins by fluorescence assay"}, "[8]": {"biological_target": "T2, Proteasome Macropain subunit MB1 (Homo sapiens) (UniProt P28074)", "T2 sequence (whole entry)": "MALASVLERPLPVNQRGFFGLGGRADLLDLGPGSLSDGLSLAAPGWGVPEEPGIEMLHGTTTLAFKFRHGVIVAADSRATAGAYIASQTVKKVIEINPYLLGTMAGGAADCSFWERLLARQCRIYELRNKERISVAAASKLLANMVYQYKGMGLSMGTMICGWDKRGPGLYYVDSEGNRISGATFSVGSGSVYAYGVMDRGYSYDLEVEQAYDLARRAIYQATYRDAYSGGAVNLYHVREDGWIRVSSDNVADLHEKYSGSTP", "experiment": "Inhibition of human 20S proteasome beta5 chymotrypsin-like activity using Ac-WLA-AMC as substrate preincubated for 30 mins before substrate addition measured over 90 mins by fluorescence assay"}, "[9]": {"biological_target": "Proteasome Macropain subunit (Homo sapiens) (UniProt P49721)", "sequence (P49721 whole entry)": "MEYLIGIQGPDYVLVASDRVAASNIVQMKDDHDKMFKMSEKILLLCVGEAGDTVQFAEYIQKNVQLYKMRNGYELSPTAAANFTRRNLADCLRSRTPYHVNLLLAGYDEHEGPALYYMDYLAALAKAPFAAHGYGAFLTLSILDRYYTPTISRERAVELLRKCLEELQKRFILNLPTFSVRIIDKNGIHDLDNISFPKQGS", "experiment": "Inhibition of human 20S proteasome beta2 trypsin-like activity using Boc-LRR-AMC as substrate preincubated for 30 mins before substrate addition measured over 90 mins by fluorescence assay", "summary_of_the_method": "as §3"}, "[10]": {"species_on_record": "Homo sapiens", "experiment": "Inhibition of human 20S proteasome beta1i chymotrypsin-like activity using Ac-PAL-AMC as substrate preincubated for 30 mins before substrate addition measured over 90 mins by fluorescence assay", "summary_of_the_method": "as §3"}, "[11]": {"experiment": "Cytotoxicity against human H23 cells after 72 hrs", "assay_type": "functional, cell-based", "conditions": "NCI-H23, 72 h", "summary_of_the_method": "as §2"}, "[12]": {"system": "LNCaP", "experiment": "Cytotoxicity against human LNCAP cells after 72 hrs", "assay_type": "functional, cell-based", "summary_of_the_method": "as §2"}, "[13]": {"system": "LNCaP", "experiment": "Antitumor activity against human LNCAP cells xenografted in nude mouse assessed as tumor growth inhibition at 5 mg/kg, ip twice a week for 4 weeks", "assay_type": "functional, organism-based", "set-up": "dose 5 mg/kg", "summary_of_the_method": "(§4)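 Male athymic BALB/c nude mice, six weeks old, implanted subcutaneously with LNCaP cells (2 x 10^6 cells/50 µL). At ~100 mm3 tumors, n=5/group received 5 mg/kg ip twice weekly for four weeks in 8% DMSO in HP-β-cyclodextrin and citrate. Tumor volume ((width)2 x length/2) and body weight were measured every 4 days. Tumors were excised and weighed at Day 30.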"}, "[14]": {"system": "BXPC-3", "experiment": "Cytotoxicity against carfilzomib-resistant human BxPC3 cells after 72 hrs", "assay_type": "functional, cell-based", "summary_of_the_method": "(§5)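 Resistant BxPC-3 sublines were derived by about 6 months of stepwise increasing drug exposure. […] Compound was added 24 h after plating. Viability was read after 72 h by CellTiter Glo luminescence or CellTiter 96 Aqueous One.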"}, "[15]": {"system": "Liver microsome", "experiment": "Metabolic stability in human liver microsomes", "assay_type": "ADME", "summary_of_the_method": "(§6)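 Compound at 1 µM was incubated with 0.5 mg/ml microsomal protein, either pooled Balb/c mouse or pooled human. The buffer was 100 mM Tris-HCl pH 7.4 with an NADPH-generating system (isocitrate, isocitrate dehydrogenase, MgCl2, NADP+). After 5 min preincubation at 37°C, reactions ran 0, 5, 10 or 20 min and were quenched with cold acetonitrile containing phenytoin internal standard. Parent remaining was measured by LC-MS/MS.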"}, "[16]": {"system": "RPMI8266", "experiment": "Cytotoxicity against human […] cells after 72 hrs", "assay_type": "functional, cell-based", "summary_of_the_method": "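Suspension RPMI 8226 cells were collected by centrifugation and plated at 10,000 cells/well in medium with 10% FBS. Compound was added 24 h later. Viability was read after 72 h by CellTiter Glo or CellTiter 96 Aqueous One.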"}, "[17]": {"system": "BXPC-3", "experiment": "Cytotoxicity against bortezomib-resistant human BxPC3 cells after 72 hrs", "assay_type": "functional, cell-based", "summary_of_the_method": "as §5"}, "[18]": {"system": "BXPC-3", "experiment": "Cytotoxicity against human BxPC3 cells after 72 hrs", "assay_type": "functional, cell-based", "summary_of_the_method": "as §2"}, "[19]": {"system": "RPMI-8226", "experiment": "Reversible inhibition of 20S proteasome in human RPMI8226 cell extracts assessed as dissociation half life compound preincubated for 30 mins followed by 25-fold dilution by jump dilution assay", "assay_type": "cell-based", "summary_of_the_method": "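RPMI 8226 lysate (30 µg protein) was incubated with 10 µM compound for 30 min at room temperature in 20S assay buffer. Baseline Suc-LLVY-AMC hydrolysis was recorded in a cuvette, then the mixture was rapidly diluted 25-fold in assay buffer and recovery of activity was monitored.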"}, "[20]": {"system": "Mus musculus", "experiment": "Toxicity in human LNCAP cells xenografted nude mouse assessed as body weight loss at 5 mg/kg, ip twice a week for 4 weeks", "assay_type": "organism-based", "set-up": "dose 5 mg/kg, route intraperitoneal", "conditions": "in vivo, 672 h", "summary_of_the_method": "as §4"}, "[21]": {"system": "Liver", "experiment": "Metabolic stability in Balb/c mouse liver microsomes", "assay_type": "ADME", "summary_of_the_method": "as §6"}, "[22]": {"species_on_record": "Homo sapiens", "experiment": "Inhibition of human 20S proteasome chymotrypsin-like activity preincubated at 10 uM for 30 mins before substrate addition measured over 90 mins by fluorescence assay"}}, "note": "Activity calls are given as the source filed them. The rule behind the calls is not given here."}
{"molecule": "Cc1ccc(OS(=O)(=O)c2cccc(C(F)(F)F)c2)c(-c2cc(-c3ccccc3)n(CCN[C@@H]3CCNC3)n2)c1", "values": [{"measurement": "inhibition", "setting": "[1]", "result": "inactive"}, {"measurement": "inhibition", "setting": "[2]", "result": "Active"}, {"measurement": "IC50", "setting": "[3]", "result": 7, "unit": "µM"}, {"measurement": "inhibition", "setting": "[4]", "result": "inactive"}, {"measurement": "inhibition", "setting": "[5]", "result": "Active"}, {"measurement": "inhibition", "setting": "[6]", "result": "Active"}, {"measurement": "inhibition", "setting": "[7]", "result": "Active"}, {"measurement": "inhibition", "setting": "[8]", "result": "Active"}, {"measurement": "inhibition", "setting": "[9]", "result": "inactive"}, {"measurement": "inhibition", "setting": "[10]", "result": "Active"}, {"measurement": "IC50", "setting": "[11]", "result": 7, "unit": "µM"}]}
{"molecule": "Cc1ccc(OS(=O)(=O)c2cccc(C(F)(F)F)c2)c(-c2cc(-c3ccccc3)n(CC(=O)N[C@@H]3CCNC3)n2)c1", "values": [{"measurement": "Activity", "setting": "[12]", "result": "Active"}, {"measurement": "TGI", "setting": "[13]", "result": "Active"}, {"measurement": "Activity", "setting": "[14]", "result": "Active"}, {"measurement": "inhibition", "setting": "[1]", "result": "inactive"}, {"measurement": "Stability", "setting": "[15]", "result": "Stable"}, {"measurement": "inhibition", "setting": "[2]", "result": "Active"}, {"measurement": "Activity", "setting": "[16]", "result": "Active"}, {"measurement": "Activity", "setting": "[17]", "result": "Active"}, {"measurement": "Activity", "setting": "[18]", "result": "Active"}, {"measurement": "T1/2", "setting": "[19]", "result": 3.2, "unit": "min"}, {"measurement": "Activity", "setting": "[20]", "result": "Non-toxic"}, {"measurement": "inhibition", "setting": "[6]", "result": "Active"}, {"measurement": "Stability", "setting": "[21]", "result": "Stable"}, {"measurement": "inhibition", "setting": "[22]", "result": "Active"}]}
